Assay results reported in the M2OR odorant receptor database.

Columns and labels:
Settings in all cases: stereoisomer not certain
OR4M1 H277N V279L L284H = system: OR4M1 H277N V279L L284H
Method in brief: (§1)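 Transient luciferase assays in mammalian cell lines were common, though methods varied by source. The values come from published papers and their supplementary material, with extra details from the original authors when needed. Responsive refers to a measured signal the original authors judged statistically different from baseline, and non-responsive (inactive) to the remainder.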

OR4M2 (Homo sapiens) = OR4M2 (Homo sapiens) (UniProt Q8NGB6)
Chain of OR4M2 (Homo sapiens) (Q8NGB6 whole entry): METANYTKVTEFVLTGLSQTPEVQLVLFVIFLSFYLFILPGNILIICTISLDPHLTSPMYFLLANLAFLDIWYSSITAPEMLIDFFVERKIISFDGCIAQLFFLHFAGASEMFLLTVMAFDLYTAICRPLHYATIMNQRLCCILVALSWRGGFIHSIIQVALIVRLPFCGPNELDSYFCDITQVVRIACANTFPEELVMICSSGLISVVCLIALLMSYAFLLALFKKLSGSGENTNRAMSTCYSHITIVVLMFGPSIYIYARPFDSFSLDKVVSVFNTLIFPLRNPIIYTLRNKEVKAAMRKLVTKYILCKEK
Method in brief: as §1

OR4N2 (Homo sapiens) = OR4N2 (Homo sapiens) (UniProt Q8NGD1)
Chain of OR4N2 (Homo sapiens) (Q8NGD1 whole entry): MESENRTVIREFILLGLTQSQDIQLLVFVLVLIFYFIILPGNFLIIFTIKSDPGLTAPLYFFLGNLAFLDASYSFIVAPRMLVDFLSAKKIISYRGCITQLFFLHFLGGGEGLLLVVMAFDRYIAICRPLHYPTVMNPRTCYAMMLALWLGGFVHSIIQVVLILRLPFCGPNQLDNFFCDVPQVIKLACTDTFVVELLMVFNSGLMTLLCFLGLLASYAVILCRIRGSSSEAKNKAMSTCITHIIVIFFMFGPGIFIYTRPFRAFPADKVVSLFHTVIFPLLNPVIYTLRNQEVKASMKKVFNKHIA
Method in brief: as §1

OR4N2 A57V I76T = system: OR4N2 A57V I76T
Method in brief: as §1

OR4N2 R260C F279L R290H = system: OR4N2 R260C F279L R290H
Method in brief: as §1

OR4N2 = system: OR4N2
Chain of OR4N2 (as listed by the source): as the sequence (Q8NGD1 whole entry) above, with I76T counted along it
Method in brief: as §1

OR4N4 (Homo sapiens) = OR4N4 (Homo sapiens) (UniProt Q8N0Y3)
Chain of OR4N4 (Homo sapiens) (Q8N0Y3 whole entry): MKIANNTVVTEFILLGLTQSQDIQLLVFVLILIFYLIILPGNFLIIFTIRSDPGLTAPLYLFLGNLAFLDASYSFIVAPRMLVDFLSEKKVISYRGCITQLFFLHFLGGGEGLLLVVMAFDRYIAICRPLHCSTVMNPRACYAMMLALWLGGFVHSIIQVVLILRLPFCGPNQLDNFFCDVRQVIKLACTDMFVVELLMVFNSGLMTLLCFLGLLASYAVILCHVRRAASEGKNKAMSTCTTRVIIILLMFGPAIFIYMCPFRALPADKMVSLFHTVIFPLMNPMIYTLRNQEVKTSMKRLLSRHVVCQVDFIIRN
Method in brief: as §1

OR4N5 (Homo sapiens) = OR4N5 (Homo sapiens) (UniProt Q8IXE1)
Chain of OR4N5 (Homo sapiens) (Q8IXE1 whole entry): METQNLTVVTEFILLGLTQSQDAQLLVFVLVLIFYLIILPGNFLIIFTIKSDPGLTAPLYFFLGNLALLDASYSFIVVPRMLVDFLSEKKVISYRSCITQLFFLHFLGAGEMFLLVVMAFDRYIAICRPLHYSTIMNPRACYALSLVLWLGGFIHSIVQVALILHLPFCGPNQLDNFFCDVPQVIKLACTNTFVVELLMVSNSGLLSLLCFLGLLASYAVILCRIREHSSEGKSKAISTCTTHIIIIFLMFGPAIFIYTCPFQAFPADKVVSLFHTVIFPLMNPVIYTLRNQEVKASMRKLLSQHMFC
Method in brief: as §1

OR4M2B (Homo sapiens) = OR4M2B (Homo sapiens) (UniProt A0A0X1KG70)
Chain of OR4M2B (Homo sapiens) (A0A0X1KG70 whole entry): as the sequence (Q8NGB6 whole entry) above, with G96E, F225L, M239V, R284H counted along it
Method in brief: as §1

OR4N4C (Homo sapiens) = OR4N4C (Homo sapiens) (UniProt A0A096LPK9)
Chain of OR4N4C (Homo sapiens) (A0A096LPK9 whole entry): as the sequence (Q8N0Y3 whole entry) above, with M259I counted along it
Method in brief: as §1

Measured: odorant receptor agonist call;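 note: active if original authors judged signal statistically different from baseline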

C=CCOC(=O)Cc1ccccc1
inactive: OR4M1 H277N V279L L284H | OR4M2 (Homo sapiens) | OR4N2 (Homo sapiens) | OR4N2 A57V I76T | OR4N2 R260C F279L R290H | OR4N2 | OR4N4 (Homo sapiens) | OR4N5 (Homo sapiens)

Cc1c([N+](=O)[O-])c(C)c([N+](=O)[O-])c(C(C)(C)C)c1[N+](=O)[O-]
inactive: OR4M2 (Homo sapiens) | OR4M2B (Homo sapiens) | OR4N2 (Homo sapiens) | OR4N4 (Homo sapiens) | OR4N4C (Homo sapiens) | OR4N5 (Homo sapiens)
